Experiment: Thiol reactivity assay
Type: physicochemical
Details: room temperature, 1H NMR
Summary of the method: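 Dehydroamino-acid peptide (typically 0.010–0.015 mmol) in DMSO-d6 with 1,3,5-trimethoxybenzene as internal standard, treated with 2 equiv cysteamine added from a freshly prepared 0.5 M stock in DMSO-d6. 1H NMR spectra were recorded over time, and loss of starting peptide was quantified from diagnostic signals against the internal standard. Peptides unreactive at room temperature were heated stepwise to 60, 80 and 100 °C.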

SMILES: C=C1CCOC1=O [α-methylene-γ-butyrolactone]
- time to complete consumption of the electrophile by cysteamine: ≤ 5 min

Source: publication PMC7077758 (The Journal of organic chemistry, 2019)
